In ChEMBL document CHEMBL1629555, “Antimalarial activity of phenylthiazolyl-bearing hydroxamate-based histone deacetylase inhibitors” (Antimicrob Agents Chemother, 2008):
The source made the active and inactive calls. No cut-off for these calls is given here.

Experiments:
Plasmodium berghei [1] = assay: Antimalarial activity against Plasmodium berghei infected in mouse assessed as effect on cure rate at single dose of 20 mg/kg/day, po for 3 days; format: functional, organism-based
Procedure, shortened: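 Mice were infected ip with 10^6 P. berghei-parasitized erythrocytes. The compound was given in hydroxyethylcellulose-Tween 20 vehicle, 5 mice per group, starting on day 3 post-infection. Regimens were once-daily or split daily oral doses over 3 days, subcutaneous dosing, or dosing over 7 days. Read-outs were posttreatment parasitemia on day 6 as a fraction of controls and the number of mice cured.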

Mus musculus = assay: Toxicity in Plasmodium berghei-infected mouse assessed as mortality at split dose of 640 mg/kg/day, po for 3 days; format: organism-based; parameters: route oral; conditions: in vivo, 72 h
Plasmodium berghei [2] = assay: Antimalarial activity against Plasmodium berghei infected in mouse assessed as parasitemia level at 3.2 mg/kg/day for 3 days measured on day 6 in presence of 4 mg/kg/day chloroquine (reference value: 37%); format: functional
Plasmodium berghei [3] = assay: Antimalarial activity against Plasmodium berghei infected in mouse assessed as parasitemia level at 12.8 mg/kg/day for 3 days measured on day 6 in presence of 16 mg/kg/day chloroquine (reference value: 37%); format: functional
Procedure, shortened: (§1)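 Mice were infected ip with 10^6 P. berghei-parasitized erythrocytes. The compound was given orally once daily on days 3, 4 and 5 post-infection in hydroxyethylcellulose-Tween 20 vehicle, alone or together with chloroquine, with 5 mice per dose group. Parasitemia (%) was read on days 3 and 6, and cures were counted as animals cured out of 5.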

Plasmodium berghei [4] = assay: Antimalarial activity against Plasmodium berghei infected in mouse assessed as effect on cure rate at 160 mg/kg/day for 3 days measured on day 6 in presence of 2 mg/kg/day chloroquine; format: functional, organism-based; procedure, shortened: as §1
[5] = Tmax in ICR mouse at 50 mg/kg/day, po by LC/MS analysis; format: ADME, organism-based; parameters: route oral; conditions: in vivo
Procedure, shortened: (§2)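 Male ICR mice, 8 weeks old, got one 50 mg/kg dose either orally or subcutaneously, with three groups of six mice per route. One mouse per group was killed at 15, 30 and 60 min and at 3, 6 and 24 h. Plasma was deproteinized with 2 volumes of acetonitrile and analysed by LC-MS/MS on a C18 column against 0–500 ng/ml standards, with parent and acid metabolite measured in the same sample. Each six-mouse group was treated as one "animal" and fitted to a two-compartment model. AUC was taken by the linear trapezoidal rule extrapolated to infinity, and Cmax and Tmax were read per "animal".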

[6] = Half life in ICR mouse at 50 mg/kg/day, po by LC/MS analysis; format: ADME, organism-based; parameters: route oral; conditions: in vivo; procedure, shortened: as §2
[7] = Half life in ICR mouse at 50 mg/kg/day, sc by LC/MS analysis; format: ADME, organism-based; parameters: route subcutaneous; conditions: in vivo; procedure, shortened: as §2

Nc1cccc(-c2csc(NC(=O)CCCCCCC(=O)NO)n2)c1
Activity (Plasmodium berghei [1]): inactive | Activity (Mus musculus): Non-toxic | Activity (Plasmodium berghei [2]): 0.029% | Activity (Plasmodium berghei [3]): 0% | Activity (Plasmodium berghei [4]): inactive | Tmax [5]: 0.83 h | half-life [6]: 3.5 h | half-life [7]: 8.5 h
